Converted amounts (≈) assume the structure as drawn. One block for each molecule: values may come before it.
Tests used:
[1] = system: Y strain T. cruzi trypomastigotes; experiment: Trypanosoma cruzi assay in infected J774 macrophages; assay type: cell-based; conditions: for activity against T. cruzi: 27 days treatment; for effect against the T. cruzi parasite in cell culture: infected macrophages
[2] = system: Trypanosoma brucei brucei strain 221; experiment: Trypanosoma brucei brucei assay; assay type: cell-based; conditions: for MIC50: Trypanosoma brucei, 48 h, read-out: Tbb MIC50; for trypanocidal activity against T. brucei: up to 100 μM
J774 macrophages = experiment: Compound toxicity for host macrophages in the T. cruzi assay; assay type: cell-based; conditions: 5 μM
cruzain = cruzain (Trypanosoma cruzi, UniProt P25779); experiment: Cruzain enzymatic assay in 96-well plate format; assay type: biochemical; conditions: secondary assays performed at UCSF
Summary of the method: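 Recombinant cruzain (4 nM final) in 100 mM sodium acetate pH 5.5, 5 mM DTT, 0.001% Triton X-100, preincubated 5 min at room temperature with test compound in DMSO. Reaction started with Z-Phe-Arg-AMC (10 μM). AMC release was followed as the rate of fluorescence increase (ex 355, em 460 nm). DMSO-only wells served as uninhibited control. IC50 was obtained by curve fitting.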

Sequence of cruzain (P25779 123-337 limits assumed): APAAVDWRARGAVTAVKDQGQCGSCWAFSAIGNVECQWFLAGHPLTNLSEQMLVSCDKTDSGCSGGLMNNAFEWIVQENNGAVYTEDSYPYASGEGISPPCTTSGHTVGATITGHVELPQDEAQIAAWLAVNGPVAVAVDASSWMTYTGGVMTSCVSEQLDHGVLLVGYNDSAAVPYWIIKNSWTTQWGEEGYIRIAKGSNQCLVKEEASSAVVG

SMILES: CN1CCN(C(=O)N[C@@H](Cc2ccccc2)C(=O)N[C@H](/C=C/S(=O)(=O)c2ccccc2)CCc2ccccc2)CC1 [Compound K777, reference compound]
activity against T. cruzi ([1]; 10 μM): cured cell infection

SMILES: N#Cc1nc(N)nc(N(c2ccccc2)c2ccccc2)n1 [Compound 4]
IC50 values (in words) (cruzain): mid-nanomolar
MIC50 [2]: > 100 µM
trypanocidal activity against T. brucei [2]: no trypanocidal activity

SMILES: N#Cc1nc(Nc2ccc(Br)cc2)nc(NC2CCCC2)n1 [Compound 26]
MIC50 [2]: > 100 µM

SMILES: N#Cc1nc(Nc2cccc(Cl)c2)c2ncn(C3CCCC3)c2n1 [Compound 36]
activity against T. cruzi ([1]; 10 μM): inactive
effect against the T. cruzi parasite in cell culture [1]: no effect
MIC50 [2]: 100 µM (≈ 33.9 µg/mL)

SMILES: N#Cc1nc(Nc2ccc(F)cc2)nc(NC2CCCC2)n1 [Compound 24]
MIC50 [2]: > 100 µM

SMILES: N#Cc1nc(Nc2cccc([N+](=O)[O-])c2)nc(NC2CCCC2)n1 [Compound 20]
MIC50 [2]: 100 µM (≈ 32.5 µg/mL)

SMILES: N#Cc1nc(Nc2cc(Cl)cc(Cl)c2)nc(NC2CCCC2)n1 [Compound 30]
activity against T. cruzi ([1]; 5 μM): inactive
MIC50 [2]: 25 µM (≈ 8.73 µg/mL)

SMILES: N#Cc1nc(Nc2cccc(F)c2)nc(NC2CCCC2)n1 [Compound 21]
MIC50 [2]: 100 µM (≈ 29.8 µg/mL)

SMILES: CCOc1nc(C#N)nc(N2CCCCC2)n1 [Compound 3]
IC50 values (in words) (cruzain): mid-nanomolar
MIC50 [2]: > 100 µM
trypanocidal activity against T. brucei [2]: no trypanocidal activity

Continued, in another order:

MIC50 [2]: 25 µM (≈ 7.51 µg/mL)
SMILES: CCn1cnc2c(Nc3cc(F)cc(F)c3)nc(C#N)nc21 [Compound 32, 6-(3,5-difluorophenylamino)-9-ethyl-9H-purine-2-carbonitrile]
activity against T. cruzi ([1]; 10 μM): inactive
effect against the T. cruzi parasite in cell culture [1]: no effect

MIC50 [2]: 6 µM (≈ 1.9 µg/mL)
SMILES: N#Cc1nc(Nc2cc(F)cc(F)c2)nc(NC2CCCC2)n1 [Compound 29, 4-(cyclopentylamino)-6-(3,5-difluorophenylamino)-1,3,5-triazine-2-carbonitrile]
toxicity against macrophages (J774 macrophages): toxic

MIC50 [2]: 6 µM (≈ 1.87 µg/mL)
SMILES: N#Cc1nc(NCC(F)F)nc(Nc2cc(F)cc(F)c2)n1 [Compound 31]

MIC50 [2]: 6 µM (≈ 1.89 µg/mL)
SMILES: N#Cc1nc(Nc2cccc(Cl)c2)nc(NC2CCCC2)n1 [Compound 22]
activity against T. cruzi ([1]; 5 μM): inactive
effect against the T. cruzi parasite in cell culture [1]: no effect

MIC50 [2]: 25 µM (≈ 8.91 µg/mL)
SMILES: N#Cc1nc(Nc2cccc(-c3ccccc3)c2)nc(NC2CCCC2)n1 [Compound 27]
activity against T. cruzi ([1]; 5 μM): inactive

MIC50 [2]: 6 µM (≈ 2.16 µg/mL)
SMILES: N#Cc1nc(Nc2cccc(Br)c2)nc(NC2CCCC2)n1 [Compound 23]
toxicity against macrophages (J774 macrophages): toxic
effect against the T. cruzi parasite in cell culture [1]: no effect

MIC50 [2]: 25 µM (≈ 7.36 µg/mL)
SMILES: Cc1cccc(Nc2nc(C#N)nc(NC3CCCC3)n2)c1 [Compound 25]
activity against T. cruzi ([1]; 5 μM): inactive
effect against the T. cruzi parasite in cell culture [1]: no effect

MIC50 [2]: 25 µM (≈ 8.71 µg/mL)
SMILES: N#Cc1nc(Nc2cccc(C(F)(F)F)c2)nc(NC2CCCC2)n1 [Compound 28]
activity against T. cruzi ([1]; 5 μM): inactive

MIC50 [2]: 25 µM (≈ 7.47 µg/mL)
SMILES: CCn1cnc2c(Nc3cccc(Cl)c3)nc(C#N)nc21 [Compound 35, 6-(3-chlorophenylamino)-9-ethyl-9H-purine-2-carbonitrile]
activity against T. cruzi ([1]; 10 μM): inactive
effect against the T. cruzi parasite in cell culture [1]: no effect
